According to PubChem BioAssay AID624466 (The Scripps Research Institute Molecular Screening Center, 2012):
Hit rate of the full screen: of about 360,000 compounds, about 5,400 (1.5%) were called active. This is one part of a sample in which actives are shown more often than they occur. Values without a mark were called inactive.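 Rule for the calls: active = inhibition above a per-plate cutoff, the mean inhibition of test compounds on that plate plus 3 SD (cut at about 49% in these data); inactive = the rest.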

molecular target: Trace amine-associated receptor 1 (Homo sapiens) (UniProt Q96RJ0); test: blockers of beta-PEA-driven TAAR1 calcium signal – Fluo-8 calcium fluorescence, CHO RD-HGA16 cells, primary screen (AID 624466); settings: CHO RD-HGA16 TAAR1, Fluo-8 calcium fluorescence, antagonist; at 3 µM; stronger effect = higher value;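 note: 0% = DMSO plus EC80 beta-PEA response and 100% = DMSO alone without agonist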
In short: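 test system = CHO RD-HGA16 cells bearing hTAAR1 | replication = singlicate | controls = DMSO-only wells and EC80 β-PEA-stimulated wells | reagent = EC80 β-phenethylamine stimulus | read-out basis = percent inhibition of PEA-evoked calcium signal, max/basal emission ratio | schedule = seeding 17-24 h prior, 75-min 37 °C, 30-min RT dye loading | signal = kinetic Fluo-8 calcium fluorescence measurement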

Sequence of Trace amine-associated receptor 1 (Homo sapiens) (Q96RJ0 whole entry, looked up): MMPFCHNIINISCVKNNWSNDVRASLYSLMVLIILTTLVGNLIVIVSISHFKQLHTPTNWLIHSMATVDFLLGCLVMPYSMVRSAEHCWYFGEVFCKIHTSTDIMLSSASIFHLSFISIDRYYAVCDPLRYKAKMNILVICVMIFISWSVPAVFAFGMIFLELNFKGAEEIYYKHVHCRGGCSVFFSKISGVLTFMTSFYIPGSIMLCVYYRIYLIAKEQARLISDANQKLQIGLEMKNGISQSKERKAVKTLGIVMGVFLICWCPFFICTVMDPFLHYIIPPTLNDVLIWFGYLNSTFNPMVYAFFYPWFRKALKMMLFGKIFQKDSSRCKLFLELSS

Compound	inhibition
COC(=O)C(C(=O)OC)c1ccccc1NS(=O)(=O)c1cccc2ccccc12	-21.2%
COc1ccccc1CNC(=O)C1CCCN(S(=O)(=O)c2cccc3cccnc23)C1 (stereo not drawn)	-10.9%
Cc1nc2ccc(NC(=O)N3CCC(c4ccccc4)C3)cc2nc1C (stereo not drawn)	-3.01%
N#C/C(=C/c1ccc(N2CCCCC2)o1)C(=O)NCCc1c[nH]c2ccccc12	57.6% (active)
Cc1ccc(C)c(-n2nnnc2SCC(=O)c2c(N)n(C)c(=O)n(C)c2=O)c1	-13.3%
O=C1Nc2ccccc2-n2nnnc2C1N1CCN(c2cccc(C(F)(F)F)n2)CC1 (stereo not drawn)	7.81%
CCOC(=O)c1c(NC(=O)C2(C)Cc3ccccc3C(=O)O2)sc2c1CCCC2 (stereo not drawn)	-23.7%
COc1ccc(NC(=O)c2cc(-c3cc(OC)c(OC)c(OC)c3)nc3ccccc23)c(OC)c1	3.05%
O=C(Nc1ccc(S(=O)(=O)N2CCCCCC2)cc1)c1c(F)cccc1F	-11.6%
COc1ccc(CCNc2ncnc3nc[nH]c23)cc1OC	42.1%
COc1cccc(N2CCN(CC(=O)Nc3ccnn3C3CCCC3)CC2)c1	10.4%
CCOC(=O)[C@]12CCCC=C1N(CCC1=CCCCC1)C(=O)[C@H](CC(=O)N1CCOCC1)C2	-9.23%
O=C(Nc1ccc(-c2nnc(-c3ccccc3)o2)cc1)c1ccc(Br)o1	71% (active)
COc1ccc(NC(=O)CN(C)C(=O)c2cc(C)oc2C)cc1	-28%
O=C(COC(=O)C12CC3CC(CC(O)(C3)C1)C2)NC12CC3CC(CC(C3)C1)C2	-12.3%
CCn1c(COc2c(C)cccc2C)nnc1SCc1nc2ccccc2c(=O)[nH]1	2.03%
O=C(CN1CCSCC1)N/N=C/c1ccc(Cl)cc1	-17.2%
CCc1ccc(NC(=O)C(=O)N/N=C(\C)CC(=O)NCCOC)cc1	-6%
CCOC(=O)c1cccc(NC(=O)CN(c2ccc(C)cc2)S(=O)(=O)c2c(C)noc2C)c1	72.2% (active)
Cc1cc(Cl)ccc1OCCCC(=O)NCc1ccncc1	3.15%

Compound	inhibition
COc1cccc(CC(=O)N2CCN(C(=O)C(=O)c3cccc(C(F)(F)F)c3)CC2)c1	15.5%
O=c1onc(-c2c(F)cccc2F)n1-c1ccccc1Cl	4.53%
COc1ccc(-c2[nH]ncc2/C=N/NC(=O)c2cc(Br)ccc2O)c(OC)c1	-4.36%
O=C(NCCN1C(=O)S/C(=C\c2cccnc2)C1=O)c1ccc(S(=O)(=O)N2CCCC2)cc1	49.1% (active)
CCCNC(=O)C1(C)CCN(Cc2csc(-c3ccc(Cl)cc3)n2)C1 (stereo not drawn)	-5.66%
O=C(c1ccc(Cl)cc1)n1cnc2ccccc21	-8.66%
CC(=O)C[C@@H](O)CC(=O)[C@H]1OC(=O)CCCCCCc2ccccc21	6.02%
COC(=O)[C@]12CCCCC=C1N(Cc1ccc3c(c1)OCO3)C(=O)[C@H](CC(=O)NCc1cccs1)C2	21.1%
CC(C)(C)n1nc2c(c1NC(=O)c1ccc(S(=O)(=O)N3CCCC3)cc1)CS(=O)C2 (stereo not drawn)	4.79%
COc1ccccc1OCCNC(=O)C(CCSC)NC(=O)COc1ccccc1 (stereo not drawn)	-26.3%
Cc1cc(=O)[nH]c2nnnn12	-7.21%
O=C1NC[C@H](Cc2ccc(O)cc2)N(C[C@H]2CCCN2C[C@H](Cc2ccccc2)N2C[C@H](Cc3ccccc3)N(CCc3ccccc3)C(=O)C2=O)C1=O	-19.2%
CCCCN(C(=O)c1cccc(N2C(=O)c3ccccc3C2=O)c1)c1c(N)n(CCCC)c(=O)[nH]c1=O	5.52%
Cc1cccc(N(C(=O)c2csnn2)C(C(=O)NCc2ccccc2)c2ccncc2)c1 (stereo not drawn)	-12.4%
Cc1ccc(F)cc1S(=O)(=O)Nc1cccc(C(=O)N2CCCC(C(N)=O)C2)c1 (stereo not drawn)	-13.3%
O=C(NNc1c2ccccc2nc2ccccc12)c1cc2ccccc2cc1O	65.3% (active)
Cc1cccc(NC(=O)CN2CCN(CC(=O)NCC3(N4CCCCC4)CCCCC3)CC2)c1C	-28.3%
COc1cc(OC)c(C(=O)NNC(=O)c2ccc(NS(=O)(=O)c3cccs3)cc2)cc1OC	-17.5%
COc1ccc(-c2ccc3c(n2)CCCN3S(=O)(=O)c2ccc(C)cc2)cc1	24%
COc1cccc(NC(=O)Nc2ccc(F)cc2)c1	14.5%

Compound	inhibition
Clc1ccccc1Nc1nc(NCc2cccs2)nc2ccsc12	7.32%
COC(=O)[C@]12C[C@H](CC(=O)NCc3ccc(OC)c(OC)c3)C(=O)N(Cc3ccccc3)C1=C[C@H](C(C)C)O[C@@H]2C1CC1	-4.52%
COc1cccc(OCc2cc(/C=N/NC(=O)c3nc(Cl)c(Cl)c(N)c3Cl)ccc2OC)c1	-5%
COc1ccc(N(CC(=O)N/N=C/c2cccs2)S(=O)(=O)c2ccc(OC)c(OC)c2)cc1	69.2% (active)
Cc1cccc(C(=O)Nc2ccc(C(=O)/C=C/c3cccs3)cc2)c1	59.9% (active)
Cc1ccc(S(=O)(=O)N2CCC(=O)N([C@H](COCc3ccccc3)C(C)C)CC2)cc1	1.41%
CCC(=O)Oc1cccc(C(=O)Nc2ccc(-c3nnc(-c4ccco4)o3)cc2)c1	63.3% (active)
CCCc1cc(C(=O)Nc2ccc(Cl)cn2)cs1	-47.4%
COC(=O)[C@]12CCCCC=C1N(Cc1ccco1)C(=O)[C@H](CC(=O)NCCCCc1ccccc1)C2	12.7%
CCOC(=O)[C@]12CCC=C1N(Cc1ccccc1)C(=O)[C@H](CC(=O)N1CCCC1)C2	-13.9%
COC(=O)Cc1nnn2c1[C@H](C)[C@H](c1ccccc1[N+](=O)[O-])OCC2	51.6% (active)
Cc1noc(C)c1S(=O)(=O)N(CC(=O)Nc1ccc2c(c1)OCCO2)c1ccc(C(C)C)cc1	52.7% (active)
CCOC(=O)[C@]12CCCC=C1N(Cc1cccc3ccccc13)C(=O)[C@H](CC(=O)NCC13CC4CC(CC(C4)C1)C3)C2	-11.8%
COc1cccc(NC(=O)[C@H](Cc2c[nH]c3ccccc23)NC(=O)[C@@H]2Cc3ccccc3CN2)c1	49.5% (active)
Nc1nonc1-n1nnc(C(=O)N/N=C/c2cc(Br)ccc2O)c1CSC1=NCCS1	18.1%
COc1ccc(-c2nc3ccccc3n2CCC(C)C)cc1OC	19.6%
O=C(O)CC/C(=N\NC(=O)c1ccc(F)cc1)c1ccc(Br)cc1	3.38%
NS(=O)(=O)c1ccc(CCNC(=O)c2ccc(Cl)c(S(=O)(=O)N3CCCCCC3)c2)cc1	48.9% (active)
